The source of these data is ChEMBL document CHEMBL1914406, “Inhibitory effect of novel 5-O-acyl juglones on mammalian DNA polymerase activity, cancer cell growth and inflammatory response” (Bioorg Med Chem, 2011).

Series [1] has as its system HCT-116. In words: Cytotoxicity against human HCT116 cells at 100 uM by WST-1 assay. It counts as functional, cell-based. In a few lines:
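HCT116 colon carcinoma cells (ATCC) grown in McCoy's 5A with 10% FBS, penicillin and streptomycin, 37 °C, 5% CO2. Plated at 1 × 10⁴ cells/well together with compound, which was diluted from a 10 mM DMSO stock into medium (final 0.5% DMSO). Incubated 24 h. Viability read by WST-1, expressed relative to untreated cells.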
In general terms: Tetrazolium dyes change colour on reduction, which living cells bring about.

The subject of series [2] is RAW264.7. In words: Antiinflammatory activity in mouse RAW264.7 cells assessed as inhibition of LPS-induced TNFalpha secretion at 5 uM treated 30 mins before LPS challenge measured after 24 hrs by ELISA. The format is functional, cell-based. An outline of the steps: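 RAW264.7 cells in MEM with 4.5 g/L glucose, 10% FCS, 5 mM L-glutamine, at 37 °C in 5% CO2. Seeded at 5 × 10⁴ cells/well and grown 24 h. Compound (final 1 and 5 µM) given 30 min before 100 ng/mL LPS. After 24 h, TNF-α in the medium measured by ELISA, relative to the no-compound value (100%). Mean ± SE, n = 4.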
(An ELISA detects its analyte on a solid surface through an enzyme-linked reagent.)

For series [3], the system named is RAW264.7. In words: Cytotoxicity against mouse RAW264.7 cells at 5 uM. The format is cell-based. To be noted: raw264.7, 5 µM.
Series [4] deals with Mus musculus. In words: Antiinflammatory activity in mouse assessed as inhibition of TPA-induced mouse ear edema at 500 ug/ear administered 30 mins before TPA challenge measured after 7 hrs relative to untreated control. It counts as functional, organism-based. An outline of the steps:
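Compound (500 µg) applied to one mouse ear; 30 min later TPA (0.5 µg) applied to both ears. Edema scored after 7 h and expressed as percentage of edema. Mean ± SE, n = 6.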

Series [5] has as its target T1, DNA polymerase lambda (Homo sapiens) (UniProt Q9UGP5).
T1 sequence (whole entry): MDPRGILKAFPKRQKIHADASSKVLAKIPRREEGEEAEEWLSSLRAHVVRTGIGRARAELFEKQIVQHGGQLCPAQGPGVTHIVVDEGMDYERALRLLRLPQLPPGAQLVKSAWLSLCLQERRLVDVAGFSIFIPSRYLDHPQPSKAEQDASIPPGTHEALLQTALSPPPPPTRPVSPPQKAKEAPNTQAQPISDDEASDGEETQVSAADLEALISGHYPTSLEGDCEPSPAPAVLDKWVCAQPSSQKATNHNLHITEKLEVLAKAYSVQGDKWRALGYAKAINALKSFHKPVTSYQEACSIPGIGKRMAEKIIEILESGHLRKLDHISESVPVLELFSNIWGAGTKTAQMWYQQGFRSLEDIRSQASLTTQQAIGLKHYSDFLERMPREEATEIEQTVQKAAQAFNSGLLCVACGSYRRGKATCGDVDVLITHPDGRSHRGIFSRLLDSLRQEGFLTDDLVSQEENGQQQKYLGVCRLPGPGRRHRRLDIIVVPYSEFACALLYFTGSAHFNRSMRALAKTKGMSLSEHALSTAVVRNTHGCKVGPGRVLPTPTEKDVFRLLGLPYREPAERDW
In words: Inhibition of recombinant His-tagged human DNA polymerase lambda using poly(dA)/oligo(dT)18 (A/T = 2/1) and dTTP as the DNA template-primer and nucleotide substrate at 10 uM after 60 mins. An outline of the steps: (§1)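 Compound in DMSO, sonicated 30 s. Premixed 0 °C, 10 min with enzyme (0.05 units) in 50 mM Tris-HCl pH 7.5, 1 mM DTT, 50% glycerol, 0.1 mM EDTA, then added to standard reaction mixture. Template-primers: poly(dA)/oligo(dT)18 (2/1) for pols, oligo(dT)18 for TdT, poly(rA)/oligo(dT)18 for HIV-1 RT, with [3H]dTTP. 60 min at 37 °C (Taq 74 °C). Activity relative to no-inhibitor control; mean ± SE of three experiments.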

For series [6], the species on record is Bos taurus. In words: Inhibition of calf DNA polymerase alpha using poly(dA)/oligo(dT)18 (A/T = 2/1) and dTTP as the DNA template-primer and nucleotide substrate at 10 uM after 60 mins. In a few lines:
as §1

Series [7] is filed under the species Homo sapiens. In words: Inhibition of histidine-tagged human DNA polymerase gamma using poly(dA)/oligo(dT)18 (A/T = 2/1) and dTTP as the DNA template-primer and nucleotide substrate at 10 uM after 60 mins. In a few lines: as §1
Series [8] deals with T2, DNA polymerase kappa (Homo sapiens) (UniProt Q9UBT6).
T2 sequence (whole entry): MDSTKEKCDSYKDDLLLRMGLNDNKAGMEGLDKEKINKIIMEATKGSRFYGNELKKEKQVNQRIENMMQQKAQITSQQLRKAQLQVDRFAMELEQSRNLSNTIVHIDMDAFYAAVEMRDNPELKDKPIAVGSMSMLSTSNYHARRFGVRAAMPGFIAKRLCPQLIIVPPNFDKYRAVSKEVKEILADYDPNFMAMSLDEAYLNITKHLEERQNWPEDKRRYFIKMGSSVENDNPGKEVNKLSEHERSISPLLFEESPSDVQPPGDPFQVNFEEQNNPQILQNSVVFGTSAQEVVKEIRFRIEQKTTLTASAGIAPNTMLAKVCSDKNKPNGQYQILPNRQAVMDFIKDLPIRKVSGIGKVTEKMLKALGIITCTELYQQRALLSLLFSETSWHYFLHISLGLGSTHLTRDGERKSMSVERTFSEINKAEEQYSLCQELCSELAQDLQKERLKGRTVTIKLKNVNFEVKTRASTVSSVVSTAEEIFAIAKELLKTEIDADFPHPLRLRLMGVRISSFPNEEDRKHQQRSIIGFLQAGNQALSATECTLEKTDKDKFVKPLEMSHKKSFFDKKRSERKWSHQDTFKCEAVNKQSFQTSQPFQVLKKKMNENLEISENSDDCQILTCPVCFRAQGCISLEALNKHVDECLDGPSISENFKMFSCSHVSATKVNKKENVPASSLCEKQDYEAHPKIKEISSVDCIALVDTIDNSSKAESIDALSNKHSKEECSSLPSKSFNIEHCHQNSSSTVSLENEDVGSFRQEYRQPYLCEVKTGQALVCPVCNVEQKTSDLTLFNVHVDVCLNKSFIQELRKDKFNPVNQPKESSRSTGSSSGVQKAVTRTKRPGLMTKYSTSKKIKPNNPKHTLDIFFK
In words: Inhibition of C-terminal His6-tagged human DNA polymerase kappa (amino acids 1 to 560) using poly(dA)/oligo(dT)18 (A/T = 2/1) and dTTP as the DNA template-primer and nucleotide substrate at 10 uM after 60 mins.

The species named for series [9] is Bos taurus. In words: Inhibition of calf DNA polymerase alpha using bovine deoxyribonuclease 1-treated DNA and dNTP as the DNA template-primer and nucleotide substrate at 10 uM after 60 mins.
The species entered for series [10] is Homo sapiens. In words: Inhibition of histidine-tagged human DNA polymerase gamma using bovine deoxyribonuclease 1-treated DNA and dNTP as the DNA template-primer and nucleotide substrate at 10 uM after 60 mins.
Series [11] deals with T2, DNA polymerase kappa (Homo sapiens). In words: Inhibition of C-terminal His6-tagged human DNA polymerase kappa (amino acids 1 to 560) using bovine deoxyribonuclease 1-treated DNA and dNTP as the DNA template-primer and nucleotide substrate at 10 uM after 60 mins.
Series [12] concerns the target T1, DNA polymerase lambda (Homo sapiens). In words: Inhibition of recombinant His-tagged human DNA polymerase lambda using bovine deoxyribonuclease 1-treated DNA and dNTP as the DNA template-primer and nucleotide substrate at 10 uM after 60 mins.
Series [13] has as its system Nucleic Acid. In words: Binding affinity to DNA assessed as thermal transition of DNA relative to control. The format is nucleic-acid assay.
The nature of series [14]: Cytotoxicity against mouse RAW264.7 cells. The format is cell-based. To be noted: read-out: LD50 (the source's name).

Active and inactive are the calls of the source. The calls are words filed in the database; no cut-off is given here.

With `O=C1C=CC(=O)c2c(O)cccc21` [JUGLONE], the result in series [1], in series [2] and in [4] was Active. The Activity entry in series [3] is “Non-toxic”. Besides, the inhibition result in series [5], in [6], in series [7], in series [8], in [9] and in [10] was “Active” in each case. Besides, the inhibition result in series [11] and in series [12] was “Active” throughout.
Take `CC/C=C\C/C=C\C/C=C\C/C=C\C/C=C\C/C=C\CCC(=O)Oc1cccc2c1C(=O)C=CC2=O`: in [13], the result was inactive. In series [3], the Activity result was “Non-toxic”. Besides, the CC50 in [14] was greater than 10 µM. The result in series [4] was Active. The inhibition result in [5], in [6], in series [7], in series [8], in series [9] and in series [10] was “Active” in each case. Besides, the inhibition entry in series [11] and in series [12] was “Active” throughout.
